Source: ChEMBL document CHEMBL4414600, “Discovery of a Furanopyrimidine-Based Epidermal Growth Factor Receptor Inhibitor (DBPR112) as a Clinical Candidate for the Treatment of Non-Small Cell Lung Cancer” (J Med Chem, 2019)
pIC50: −log10 of the molar value. The source made the active and inactive calls. No cut-off for these calls is given here.

Tests used:
NCI-H1975 [1] = assay: Cytotoxicity in human NCI-H1975 cells assessed as reduction in cell viability incubated for 96 hrs by MTS method; assay type: functional
[2] = target: Epidermal growth factor receptor (Homo sapiens, UniProt P00533, L858R/T790M)
[3] = target: Epidermal growth factor receptor (Homo sapiens, UniProt P00533)
HCC827 [4] = assay: Cytotoxicity in human HCC827 cells assessed as reduction in cell viability incubated for 96 hrs by MTS method; assay type: functional
[5] = Inhibition of GST-tagged human HER2 V777_G778insCG mutant mutant using poly(Glu, Tyr) 4:1 substrate incubated for 120 mins by kinase-Glo plus luminescent kinase assay
[6] = Inhibition of GST-tagged human EGFR D770GY mutant using poly(Glu, Tyr) 4:1 substrate incubated for 120 mins by kinase-Glo plus luminescent kinase assay
[7] = target: Epidermal growth factor receptor (Homo sapiens, UniProt P00533, D770-N771INSNPG); assay: Inhibition of GST-tagged human EGFR D770_N771insNPG mutant using poly(Glu, Tyr) 4:1 substrate incubated for 120 mins by kinase-Glo plus luminescent kinase assay
[8] = target: Epidermal growth factor receptor (Homo sapiens, UniProt P00533, A763-Y764INSFHEA); assay: Inhibition of GST-tagged human EGFR A763_Y764insFHEA mutant using poly(Glu, Tyr) 4:1 substrate incubated for 120 mins by kinase-Glo plus luminescent kinase assay
A-431 = assay: Cytotoxicity in human A431 cells assessed as reduction in cell viability incubated for 96 hrs by MTS method; assay type: functional
[9] = Toxicity in athymic NU-Fox1nu nude mouse xenografted with human HCC827 cells assessed as induction of body weight loss at 20 mg/kg, po dosed via gavage for 5 days/week for 2 consecutive weeks; assay type: organism-based; conditions: in vivo, 120 h
How it was run: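 Male athymic NU-Fox1nu nude mice, 6–8 weeks old, were inoculated subcutaneously at the left flank with 5x10^6 HCC827 (exon 19 Del E746_A750) cells. Oral gavage began at a mean tumor size of about 500 mm³, in 1% methylcellulose/0.5% Tween 80/98.5% water, once daily on days 1-5 and 8-12. Tumor volume (V = 0.5 a × b², caliper) and body weight were tracked.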

NCI-H1975 [10] = assay: Antitumor activity against human NCI-H1975 cells xenografted in nude BALB/c mouse assessed as inhibition of tumor growth at 15 mg/kg, po QD for 15 days relative to control; assay type: functional; conditions: 360 h, read-out: TGI
How it was run: (§1)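 H1975 cells were grown in RPMI1640 with 10% heat-inactivated FBS at 37 °C, 5% CO2, and passaged by trypsin-EDTA. 5x10^6 cells in 0.1 ml PBS were injected subcutaneously at the right flank of BALB/c nude mice. Oral QD dosing for 15 days began at a mean tumor size of 147 mm³, n = 5 per group.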

[11] = Toxicity in nude BALB/c mouse xenografted with human NCI-H1975 cells assessed as drug tolerability at 15 mg/kg, po QD for 15 days relative to control; assay type: organism-based; conditions: in vivo, 360 h; how it was run: as §1
[12] = Cmax in rat at 20 mg/kg, po; assay type: ADME, organism-based; design: dose 20 mg/kg, route oral; conditions: in vivo
How it was run: (§2)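 Rat pharmacokinetics: single IV injection at 5 mg/kg or oral dosing at 20 mg/kg (23.6 mg/kg oral for one compound). Plasma parameters t1/2, CL, Vss, AUC(0-inf), Cmax, Tmax and oral bioavailability F were derived from the concentration–time profiles.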

[13] = Clearance in rat at 5 mg/kg, iv; assay type: ADME, organism-based; conditions: in vivo
[14] = AUC (0 to infinity) in rat at 20 mg/kg, po; assay type: ADME, organism-based; design: dose 20 mg/kg, route oral, time infinity; conditions: in vivo; how it was run: as §2
[15] = Toxicity in ICR mouse assessed as induction of fur loss in nose and abdomen area at 100 mg/kg, po QD for 2 weeks; assay type: organism-based; conditions: in vivo, 336 h
HCC827 [16] = conditions: Homo sapiens
[17] = Tmax in rat at 20 mg/kg, po; assay type: ADME, organism-based; conditions: in vivo; how it was run: as §2
[18] = AUC (0 to infinity) in rat at 5 mg/kg, iv; assay type: ADME, organism-based; design: dose 5 mg/kg, time infinity, route intravenous; conditions: in vivo
[19] = Half life in rat at 5 mg/kg, iv; assay type: ADME, organism-based; conditions: in vivo
[20] = Toxicity in nude BALB/c mouse xenografted with human NCI-H1975 cells assessed as induction of body weight loss at 15 mg/kg, po QD for 15 days relative to control; assay type: organism-based; conditions: in vivo, 360 h; how it was run: as §1
[21] = Toxicity in ICR mouse assessed as induction of skin rash at 100 mg/kg, po QD for 2 weeks; assay type: organism-based; conditions: in vivo, 336 h
[22] = Half life in rat at 20 mg/kg, po; assay type: ADME, organism-based; conditions: in vivo; how it was run: as §2
[23] = Volume of distribution at steady state in rat at 5 mg/kg, iv; assay type: ADME, organism-based; conditions: in vivo, read-out: Vdss
[24] = Oral bioavailability in rat at 20 mg/kg; assay type: ADME, organism-based; conditions: in vivo; how it was run: as §2

Epidermal growth factor receptor (Homo sapiens, UniProt P00533), sequence (P00533 whole entry): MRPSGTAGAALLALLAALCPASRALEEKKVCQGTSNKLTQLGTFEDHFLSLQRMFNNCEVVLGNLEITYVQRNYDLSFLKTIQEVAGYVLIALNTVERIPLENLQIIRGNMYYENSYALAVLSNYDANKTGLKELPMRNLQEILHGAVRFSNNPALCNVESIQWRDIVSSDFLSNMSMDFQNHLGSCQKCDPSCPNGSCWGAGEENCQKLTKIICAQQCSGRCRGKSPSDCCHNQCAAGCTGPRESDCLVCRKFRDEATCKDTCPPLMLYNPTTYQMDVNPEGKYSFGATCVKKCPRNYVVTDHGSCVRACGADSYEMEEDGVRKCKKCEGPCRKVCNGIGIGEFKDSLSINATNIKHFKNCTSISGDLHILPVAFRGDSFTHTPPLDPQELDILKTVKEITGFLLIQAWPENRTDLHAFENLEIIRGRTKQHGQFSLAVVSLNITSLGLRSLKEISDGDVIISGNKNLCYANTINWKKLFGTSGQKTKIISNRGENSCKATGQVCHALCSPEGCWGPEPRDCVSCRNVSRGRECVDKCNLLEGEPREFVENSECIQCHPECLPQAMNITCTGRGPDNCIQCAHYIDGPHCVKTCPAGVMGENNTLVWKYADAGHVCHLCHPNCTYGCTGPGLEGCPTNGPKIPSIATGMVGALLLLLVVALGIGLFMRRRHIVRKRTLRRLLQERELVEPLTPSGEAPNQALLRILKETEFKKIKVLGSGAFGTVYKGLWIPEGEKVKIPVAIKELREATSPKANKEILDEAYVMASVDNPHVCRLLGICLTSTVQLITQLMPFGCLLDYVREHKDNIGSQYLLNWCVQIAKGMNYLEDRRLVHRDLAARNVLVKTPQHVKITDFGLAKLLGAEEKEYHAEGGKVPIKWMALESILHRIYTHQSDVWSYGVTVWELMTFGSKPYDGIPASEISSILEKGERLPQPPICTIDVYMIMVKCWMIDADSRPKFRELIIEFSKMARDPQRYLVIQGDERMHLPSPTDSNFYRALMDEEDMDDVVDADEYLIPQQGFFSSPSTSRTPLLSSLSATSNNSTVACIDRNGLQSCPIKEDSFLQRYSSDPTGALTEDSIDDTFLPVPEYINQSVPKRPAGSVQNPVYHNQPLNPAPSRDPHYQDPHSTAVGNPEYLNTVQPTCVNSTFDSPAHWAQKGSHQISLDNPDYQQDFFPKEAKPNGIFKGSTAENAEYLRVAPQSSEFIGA
Epidermal growth factor receptor (Homo sapiens, UniProt P00533, L858R/T790M), sequence (P00533 25-1210 T790M/L858R limits assumed): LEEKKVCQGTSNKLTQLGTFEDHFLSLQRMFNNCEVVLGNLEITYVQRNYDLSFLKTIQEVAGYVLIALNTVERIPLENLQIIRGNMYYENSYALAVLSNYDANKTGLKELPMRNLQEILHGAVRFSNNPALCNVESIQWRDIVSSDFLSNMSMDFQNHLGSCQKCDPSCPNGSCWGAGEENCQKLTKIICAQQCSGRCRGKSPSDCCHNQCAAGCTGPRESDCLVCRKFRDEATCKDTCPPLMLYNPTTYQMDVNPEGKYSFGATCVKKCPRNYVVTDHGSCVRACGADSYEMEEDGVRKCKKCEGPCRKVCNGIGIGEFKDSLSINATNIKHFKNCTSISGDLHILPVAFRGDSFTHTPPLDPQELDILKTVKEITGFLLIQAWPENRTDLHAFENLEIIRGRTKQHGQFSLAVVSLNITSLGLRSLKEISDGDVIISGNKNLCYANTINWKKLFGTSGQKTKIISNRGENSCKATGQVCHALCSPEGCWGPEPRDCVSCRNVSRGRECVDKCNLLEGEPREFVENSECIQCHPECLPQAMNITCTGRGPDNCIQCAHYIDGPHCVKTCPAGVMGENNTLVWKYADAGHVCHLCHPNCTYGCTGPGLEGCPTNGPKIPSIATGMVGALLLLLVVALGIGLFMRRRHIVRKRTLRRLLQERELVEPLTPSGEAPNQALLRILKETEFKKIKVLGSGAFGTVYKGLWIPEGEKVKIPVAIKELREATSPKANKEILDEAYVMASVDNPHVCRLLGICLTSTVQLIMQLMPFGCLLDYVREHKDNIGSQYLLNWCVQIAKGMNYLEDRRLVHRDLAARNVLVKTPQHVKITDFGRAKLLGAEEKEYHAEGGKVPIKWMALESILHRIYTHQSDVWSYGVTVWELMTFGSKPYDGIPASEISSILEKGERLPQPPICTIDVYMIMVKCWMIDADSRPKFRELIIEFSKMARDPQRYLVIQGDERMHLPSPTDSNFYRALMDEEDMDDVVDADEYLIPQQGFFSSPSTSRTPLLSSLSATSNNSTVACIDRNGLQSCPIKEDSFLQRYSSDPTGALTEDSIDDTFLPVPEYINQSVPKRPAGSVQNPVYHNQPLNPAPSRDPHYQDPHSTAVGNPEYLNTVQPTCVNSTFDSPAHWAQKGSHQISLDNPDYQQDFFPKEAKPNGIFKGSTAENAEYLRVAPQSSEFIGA
Epidermal growth factor receptor (Homo sapiens, UniProt P00533, D770-N771INSNPG), sequence (P00533 whole entry, looked up, stated change not applied): as the sequence (P00533 whole entry) above
Epidermal growth factor receptor (Homo sapiens, UniProt P00533, A763-Y764INSFHEA), sequence (P00533 whole entry, looked up, stated change not applied): as the sequence (P00533 whole entry) above

Structure (SMILES) | pIC50 [2] | pIC50 [3] | CC50 (NCI-H1975 [1]; Homo sapiens, NCI-H1975, 96 h) [nM] | CC50 (HCC827 [4]; Homo sapiens, HCC827, 96 h) [nM] | further results
CCN(C/C=C/C(=O)Nc1cccc(-c2c(-c3ccccc3)oc3ncnc(N[C@H](CO)c4ccccc4)c23)c1)CCO | 6.93 | 7.89 | 2410 | 19 | 
CCOC(=O)/C=C/C(=O)Nc1cccc(-c2c(-c3ccccc3)oc3ncnc(N[C@H](CO)c4ccccc4)c23)c1 |  |  | 7010 | 516 | 
CC(C)C/C=C/C(=O)Nc1cccc(-c2c(-c3ccccc3)oc3ncnc(N[C@H](CO)c4ccccc4)c23)c1 | < 5.00 | < 5.00 | > 20000 | 679 | 
CN(C)C/C=C/C(=O)Nc1cccc(-c2c(-c3ccccc3)oc3ncnc(N[C@@H](CO)c4ccccc4)c23)c1 |  |  |  |  | CC50 (HCC827 [4]): 1050 nM
CCN(CC)C/C=C/C(=O)Nc1cccc(-c2c(-c3ccccc3)oc3ncnc(N[C@H](CO)c4ccccc4)c23)c1 | 6.88 | 7.85 | 2480 | 62 | 
C=CC(=O)Nc1cccc(-c2c(-c3ccccc3)oc3ncnc(N[C@@H](CO)c4ccccc4)c23)c1 |  |  |  |  | CC50 (NCI-H1975 [1]): 13400 nM; CC50 (HCC827 [4]): 840 nM
C=CC(=O)Nc1cccc(-c2c(-c3ccccc3)oc3ncnc(N[C@H](C)c4ccccc4)c23)c1 | 6.30 | 6.93 | 4300 | 58 | pIC50 [5]: 8.09; pIC50 [6]: 9.19; pIC50 [7]: 8.83; pIC50 [8]: 9.67; CC50 (A-431; Homo sapiens, A-431, 96 h): 449 nM
O=C(/C=C/c1ccccc1)Nc1cccc(-c2c(-c3ccccc3)oc3ncnc(N[C@H](CO)c4ccccc4)c23)c1 | < 5.00 | 5.30 | > 20000 | 1780 | 
C=CC(=O)Nc1cccc(-c2c(-c3ccccc3OC)oc3ncnc(N[C@H](CO)c4ccccc4)c23)c1 |  |  | 4080 | 34 | pIC50 [5]: 8.28; pIC50 [6]: 9.53; CC50 (A-431; Homo sapiens, A-431, 96 h): > 8010 nM
O=C(O)/C=C/C(=O)Nc1cccc(-c2c(-c3ccccc3)oc3ncnc(N[C@H](CO)c4ccccc4)c23)c1 | < 5.00 | 5.51 | > 20000 | 4120 | 
O=C(/C=C/CN1CCOCC1)Nc1cccc(-c2c(-c3ccccc3)oc3ncnc(N[C@H](CO)c4ccccc4)c23)c1 | 6.55 | 7.72 | 2830 | 17 | 
C=CC(=O)Nc1cc(Nc2nccc(-c3cn(C)c4ccccc34)n2)c(OC)cc1N(C)CCN(C)C [OSIMERTINIB] |  |  |  |  | pIC50 [5]: 8.48; pIC50 [6]: 9.07; CC50 (A-431): […]
CC#CC(=O)Nc1cccc(-c2c(-c3ccccc3)oc3ncnc(N[C@H](CO)c4ccccc4)c23)c1 | 5.20 | 7.19 | 6740 | 182 | 
CN(C)C/C=C/C(=O)Nc1cc2c(Nc3ccc(F)c(Cl)c3)ncnc2cc1O[C@H]1CCOC1 [AFATINIB] |  |  | 224 | 14 | Activity [9]: 5%; inhibition in vivo at 15 mg/kg (NCI-H1975 [10]): 65%; Activity [11]: Non-Toxic; Cmax [12]: 75.2 ng/mL; clearance [13]: 79.2 mL/min/kg; AUC(0-inf) [14]: 676 ng·h/mL; Activity [15]: Toxic; TGI (HCC827 [16]): Active; Tmax [17]: 4.2 h; AUC(0-inf) [18]: 1060 ng·h/mL; half-life [19]: 5.7 h; Activity [20]: Non-Toxic; Activity [21]: Toxic; half-life [22]: 6 h; Vd [23]: 28.7 L/kg; bioavailability [24]: 15.9%
OC[C@@H](Nc1ncnc2oc(-c3ccccc3)c(-c3ccccc3)c12)c1ccccc1 | < 5.00 |  |  | 518 | 
C=CC(=O)N1CCC(Oc2cc3c(Nc4ccc(Cl)c(Cl)c4F)ncnc3cc2OC)CC1 [POZIOTINIB] |  |  |  |  | pIC50 [5]: 9.69; pIC50 [6]: 10.09; CC50 (A-431; Homo sapiens, A-431, 96 h): 31 nM
C=CS(=O)(=O)Nc1cccc(-c2c(-c3ccccc3)oc3ncnc(N[C@H](CO)c4ccccc4)c23)c1 | 5.61 | 5.43 | 7240 | 2710 | 
C=CC(=O)Nc1cccc(-c2c(-c3ccccc3)oc3ncnc(N[C@H](CO)c4ccccc4)c23)c1 |  |  |  |  | Cmax [12]: 193 ng/mL; CC50 (NCI-H1975 [1]): 1260 nM; clearance [13]: 76.5 mL/min/kg; AUC(0-inf) [14]: 303 ng·h/mL; Tmax [17]: 1.2 h; AUC(0-inf) [18]: 1100 ng·h/mL; CC50 (HCC827 [4]): 24 nM; half-life [19]: 0.5 h; half-life [22]: 0.9 h; Vd [23]: 2.3 L/kg; bioavailability [24]: 5.5%

More lines, main results first:

pIC50 [2] | pIC50 [3] | Structure (SMILES) | CC50 (NCI-H1975 [1]; Homo sapiens, NCI-H1975, 96 h) [nM] | CC50 (HCC827 [4]; Homo sapiens, HCC827, 96 h) [nM] | further results
< 5.00 | 6.80 | C=CC(=O)Nc1cccc(-c2coc3ncnc(N[C@H](CO)c4ccccc4)c23)c1 | > 20000 | 744 | 
6.19 | 6.87 | C=CC(=O)Nc1cccc(-c2c(-c3ccccc3)sc3ncnc(N[C@H](CO)c4ccccc4)c23)c1 | 10700 | 146 | pIC50 [5]: 6.43; pIC50 [6]: 8.32; pIC50 [7]: 7.75; pIC50 [8]: 8.94; CC50 (A-431; Homo sapiens, A-431, 96 h): > 20000 nM
5.90 | 6.97 | C=CC(=O)Nc1cccc(-c2c(C)sc3ncnc(N[C@H](CO)c4ccccc4)c23)c1 | 12600 | 35 | 
< 5.00 | 6.62 | C/C=C/C(=O)Nc1cccc(-c2c(-c3ccccc3)oc3ncnc(N[C@H](CO)c4ccccc4)c23)c1 | 13200 | 307 | 
5.33 | 6.38 | C=CC(=O)Nc1cccc(-c2noc3ncnc(N[C@H](CO)c4ccccc4)c23)c1 | > 20000 | 105 | 
5.64 | 7.09 | C=CC(=O)Nc1cccc(-c2csc3ncnc(N[C@H](CO)c4ccccc4)c23)c1 | > 20000 | 56 | 
5.88 | 7.21 | C=CC(=O)Nc1cccc(-c2c(C)oc3ncnc(N[C@H](CO)c4ccccc4)c23)c1 | > 20000 | 46 | 
5.97 | 7.09 | C=CC(=O)Nc1cccc(-c2c(Cl)sc3ncnc(N[C@H](CO)c4ccccc4)c23)c1 | 8660 | 51 | 
